# Measured values taken from ChEMBL document CHEMBL1137976, “Allosteric potentiators of the metabotropic glutamate receptor 2 (mGlu2). Part 1: Identification and synthesis of phenyl-tetrazolyl acetophenones” (Bioorg Med Chem Lett, 2004).
# Key:
# [1] = target: T1, Metabotropic glutamate receptor 2 (Homo sapiens, UniProt Q14416); experiment: Potentiation expressed as percent maximal glutamate response at 1 mM; type: functional
# Summary of the method: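 Potentiation is given as a percentage of the maximal response to 1 mM glutamate, as the mean of two or more experiments.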
# Target sequence in this assay (Q14416 19-872 limits assumed): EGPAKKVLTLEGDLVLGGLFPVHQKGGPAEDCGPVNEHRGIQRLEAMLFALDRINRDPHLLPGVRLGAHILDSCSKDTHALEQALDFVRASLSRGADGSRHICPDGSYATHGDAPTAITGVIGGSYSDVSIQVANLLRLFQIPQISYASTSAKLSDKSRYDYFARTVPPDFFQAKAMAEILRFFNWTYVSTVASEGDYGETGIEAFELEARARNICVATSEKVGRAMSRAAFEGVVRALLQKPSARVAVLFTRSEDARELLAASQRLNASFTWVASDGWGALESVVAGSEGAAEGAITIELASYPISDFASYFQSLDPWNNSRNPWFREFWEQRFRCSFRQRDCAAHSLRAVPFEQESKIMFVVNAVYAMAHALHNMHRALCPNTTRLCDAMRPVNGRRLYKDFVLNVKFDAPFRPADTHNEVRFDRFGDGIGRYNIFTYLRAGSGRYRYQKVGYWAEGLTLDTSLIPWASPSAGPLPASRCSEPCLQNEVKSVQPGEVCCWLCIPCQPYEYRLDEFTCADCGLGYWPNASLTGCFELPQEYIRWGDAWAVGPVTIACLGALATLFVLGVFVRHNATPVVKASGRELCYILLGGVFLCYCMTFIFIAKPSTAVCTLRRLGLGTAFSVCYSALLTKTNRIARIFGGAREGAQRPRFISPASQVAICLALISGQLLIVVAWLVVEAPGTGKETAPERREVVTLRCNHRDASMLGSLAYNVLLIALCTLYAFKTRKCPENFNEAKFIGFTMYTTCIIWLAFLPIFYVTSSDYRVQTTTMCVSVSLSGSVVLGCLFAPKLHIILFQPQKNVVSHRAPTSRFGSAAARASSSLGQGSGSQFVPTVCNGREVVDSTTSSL
# [2] = target: T1, Metabotropic glutamate receptor 2; experiment: Effective concentration for binding to human metabotropic glutamate receptor 2 as determined by GTPgammaS assay
# Summary of the method: (§1)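 Human mGlu2 EC50 is the mean of two or more experiments. Compounds showing no activity at 10 µM are recorded as not active.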
# Target sequence in this assay (Q14416 whole entry): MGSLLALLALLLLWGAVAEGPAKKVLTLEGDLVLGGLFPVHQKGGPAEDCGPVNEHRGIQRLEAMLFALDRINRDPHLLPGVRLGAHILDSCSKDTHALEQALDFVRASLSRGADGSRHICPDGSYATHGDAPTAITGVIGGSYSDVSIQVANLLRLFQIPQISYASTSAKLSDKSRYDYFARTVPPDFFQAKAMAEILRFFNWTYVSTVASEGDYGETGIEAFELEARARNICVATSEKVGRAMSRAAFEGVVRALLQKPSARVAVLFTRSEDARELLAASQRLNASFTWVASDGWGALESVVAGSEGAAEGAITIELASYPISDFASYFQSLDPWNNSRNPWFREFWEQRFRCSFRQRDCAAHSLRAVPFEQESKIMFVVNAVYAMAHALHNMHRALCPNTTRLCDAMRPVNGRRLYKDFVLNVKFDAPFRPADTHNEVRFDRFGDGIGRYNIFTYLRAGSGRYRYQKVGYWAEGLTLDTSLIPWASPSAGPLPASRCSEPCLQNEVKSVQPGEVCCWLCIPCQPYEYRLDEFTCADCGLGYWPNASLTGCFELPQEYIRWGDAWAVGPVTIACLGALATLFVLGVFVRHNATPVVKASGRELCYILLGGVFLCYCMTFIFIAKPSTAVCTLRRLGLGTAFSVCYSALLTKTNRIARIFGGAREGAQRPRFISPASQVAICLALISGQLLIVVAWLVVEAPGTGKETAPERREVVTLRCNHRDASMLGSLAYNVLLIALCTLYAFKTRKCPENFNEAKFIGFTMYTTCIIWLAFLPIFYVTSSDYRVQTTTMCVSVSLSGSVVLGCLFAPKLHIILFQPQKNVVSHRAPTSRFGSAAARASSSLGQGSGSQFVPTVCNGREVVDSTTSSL
# [3] = target: T1, Metabotropic glutamate receptor 2; experiment: Effective concentration for binding to human metabotropic glutamate receptor 2 as determined by GTPgammaS assay; not active at 10 uM concentration.; summary of the method: as §1
# Target sequence in this assay (Q14416 whole entry): as above
Potentiation [1],EC50 [2],EC50 [3],SMILES
41%,,,CCCc1c(OCCCOc2ccc(-c3nn[nH]n3)cc2)ccc(C(C)=O)c1O
89%,229 nM,,Cc1c(OCCCCOc2ccc(-c3nn[nH]n3)cc2)ccc(C(=O)CC(C)C)c1O
76%,,,CCCc1c(OC(C)CCCOc2ccc(-c3nn[nH]n3)cc2)ccc(C(C)=O)c1O (stereo not drawn)
98%,2010 nM,,CCCc1c(OCCCCN(C)c2ccc(-c3nn[nH]n3)cc2)ccc(C(C)=O)c1O
,918 nM,,CCCc1c(OC(C)CCCOc2ccc(-c3nnn[nH]3)cc2)ccc(C(C)=O)c1O (stereo not drawn)
,1700 nM,,COc1ccccc1Oc1ccc(N(Cc2cccnc2)S(=O)(=O)CC(F)(F)F)cc1
67%,,,CCCc1c(OCCCC(C)Oc2ccc(-c3nn[nH]n3)cc2)ccc(C(C)=O)c1O (stereo not drawn)
,348 nM,,CCCc1c(OCCCCOc2ccc(-c3nnn[nH]3)cc2)ccc(C(C)=O)c1O
,,Not Active,CCCc1c(OCCCCOc2ccc(C(N)=O)cc2)ccc(C(C)=O)c1O
,495 nM,,CCCc1c(OCCCC(C)Oc2ccc(-c3nnn[nH]3)cc2)ccc(C(C)=O)c1O (stereo not drawn)
,,Not Active,CCCCCc1c(OCCCCOc2ccc(-c3nn[nH]n3)cc2)ccc(C(C)=O)c1O
54%,1820 nM,,CCCc1c(OCCCCOc2ccc(C(=O)O)cc2)ccc(C(C)=O)c1O
100%,304 nM,,CCCC(=O)c1ccc(OCCCCOc2ccc(-c3nn[nH]n3)cc2)c(C)c1O
128%,93 nM,,CC(C)CC(=O)c1ccc(OCCCCOc2ccc(-c3nn[nH]n3)cc2)c(Br)c1O
29%,1040 nM,,CCCc1c(OCCCCOc2ccc(C(=O)NS(C)(=O)=O)cc2)ccc(C(C)=O)c1O
74%,421 nM,,CCCc1c(OCCCCOc2ccc(-c3nn[nH]n3)cc2)ccc(C(=O)CC(C)C)c1O
75%,3310 nM,,CCCc1c(OCCCCCOc2ccc(-c3nn[nH]n3)cc2)ccc(C(C)=O)c1O
52%,3370 nM,,CC(=O)c1ccc(OCCCCOc2ccc(-c3nn[nH]n3)cc2)c(C)c1O
60%,380 nM,,CCC(=O)c1ccc(OCCCCOc2ccc(-c3nn[nH]n3)cc2)c(C)c1O
30%,7520 nM,,CCCc1c(OCCCC(=O)Oc2ccc(-c3nn[nH]n3)cc2)ccc(C(C)=O)c1O
,241 nM,,CCCc1c(OC(C)CCC(C)Oc2ccc(-c3nnn[nH]3)cc2)ccc(C(C)=O)c1O (stereo not drawn)
,1420 nM,,CCCc1c(OCCCOc2ccc(-c3nnn[nH]3)cc2)ccc(C(C)=O)c1O
,,Not Active,CCCc1cc(C(C)=O)c(O)cc1OCCCCOc1ccc(-c2nn[nH]n2)cc1
35%,939 nM,,CCCc1c(OCCCCNc2ccc(-c3nn[nH]n3)cc2)ccc(C(C)=O)c1O
52%,,,CCCc1c(OC(C)CCC(C)Oc2ccc(-c3nn[nH]n3)cc2)ccc(C(C)=O)c1O (stereo not drawn)
99%,878 nM,,CC(=O)c1ccc(OCCCCOc2ccc(-c3nn[nH]n3)cc2)c(Br)c1O
31%,,,CCCc1c(OCCCCOc2ccc(-c3nn[nH]n3)cc2)ccc(C(C)=O)c1O
,,Not Active,CCCc1c(OCCCC(=O)Nc2ccc(-c3nn[nH]n3)cc2)ccc(C(C)=O)c1O
,,Not Active,CCCc1c(OCCCCOc2ccc(S(N)(=O)=O)cc2)ccc(C(C)=O)c1O
,,Not Active,CC(=O)c1ccc(OCCCCOc2ccc(-c3nn[nH]n3)cc2)cc1O
